# Assay results reported in ChEMBL document CHEMBL4732102, “Sustainable, three-component, one-pot procedure to obtain active anti-flavivirus agents” (Eur J Med Chem, 2021).
# pEC50, pIC50: −log10 of the molar value. Active and inactive are the calls of the source. The calls are words filed in the database; no cut-off is given here.
# Key:
# dengue virus type 2 [1] = test: Inhibition of Dengue virus 2 full length NS5 RNA-dependent RNA polymerase assessed as reduction in de novo initiation activity at 30 uM incubated for 1 hr relative to control
# Method in brief: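 De novo initiation assay: 100 nM full-length DENV-2 NS5 with 100 nM in vitro transcribed DENV-2 5'UTR-3'UTR RNA, 20 µM each of ATP, GTP and UTP, and 5 µM Atto-CTP. Buffer Tris-HCl pH 7.5 with KCl, 1 mM MgCl2, 0.3 mM MnCl2, Triton X-100 and 10 µM cysteine. Compound at 30 µM; 1 h at 37 °C. Read-out by alkaline phosphatase-released AttoPhos fluorescence (422/566 nm).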
# dengue virus type 2 [2] = test: Inhibition of Dengue virus 2 full length NS5 RNA-dependent RNA polymerase assessed as reduction in elongation activity at 30 uM incubated for 1 hr relative to control
# Method in brief: (§1)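 Elongation (primer-dependent) assay: 100 nM full-length DENV-2 NS5, 100 nM U30-3'UTR template and 3 µM Atto-ATP in 50 mM Tris-HCl pH 7.5, 10 mM KCl, 0.5 mM MnCl2, Triton and 10 µM cysteine. Run 1 h at 37 °C; stopped with alkaline phosphatase and AttoPhos fluorescence read at 422/566 nm. Single point at 30 µM; IC50 is average ± SE of one experiment in duplicate.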
# [3] = Inhibition of Dengue virus 2 full length NS5 RNA-dependent RNA polymerase assessed as reduction in elongation activity incubated for 1 hr; design: species or system dengue virus type 2; details: for pIC50: read-out: IC50; method in brief: as §1
# [4] = (§2) Cytotoxicity against human Huh-7 cells assessed as reduction in cell viability incubated for 48 hrs by celltiter glo luminescent assay; type: cell-based; details: Huh-7 cells
# Method in brief: (§3)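 Huh-7 cells (2 × 10^4 seeded, DMEM with 10% FBS) exposed to compound for 48 h at 37 °C. Viability read by CellTiter-Glo luminescence as percent of untreated control. CC50 derived from the viability curve.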
# dengue virus type 2 [5] = test: Antiviral activity against dengue virus 2 EDEN 3295 infected in human Huh-7 cells assessed as reduction in virus replication incubated for 48 hrs by plaque reduction assay; type: functional, organism-based; details: EDEN 3295, Huh-7, 48 h
# Method in brief: (§4)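 Huh-7 cells (1 × 10^5 seeded) infected 1 h at 37 °C with ZIKV H/PF/2013 at MOI 0.5 or DENV-2 EDEN3295 at MOI 0.3. Dose–response treatment from 0.01 to 100 µM followed, 24 h for ZIKV and 48 h for DENV-2. Supernatant titre measured by BHK-21 plaque assay. EC50 taken from a sigmoidal fit of titre versus concentration; average ± SE of one experiment in duplicate.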
# Zika virus [6] = test: Antiviral activity against Zika virus H/PF/2013 infected in human Huh-7 cells assessed as reduction in virus replication at 10 uM incubated for 24 hrs by plaque reduction assay relative to control; type: functional; design: scale not given: the % may be the effect or the level left
# Method in brief: (§5)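 Huh-7 cells (1 × 10^5 seeded) infected 1 h at 37 °C with DENV-2 EDEN3295 (MOI 0.3) or ZIKV H/PF/2013 (MOI 0.5). Infected cells then treated at a single 10 µM concentration, 24 h for ZIKV and 48 h for DENV-2. Clarified supernatant titred by BHK-21 plaque assay. Viral titre reduction expressed as percent inhibition.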
# [7] = Selectivity index, ratio of CC50 for human Huh-7 cells to EC50 for dengue virus 2 EDEN 3295 infected in human Huh-7 cells; type: toxicity, cell-based; details: read-out: Ratio CC50/EC50
# Zika virus [8] = test: Antiviral activity against Zika virus H/PF/2013 infected in human Huh-7 cells assessed as reduction in virus replication incubated for 24 hrs by plaque reduction assay; type: functional, organism-based; details: H/PF/2013, Huh-7, 24 h; method in brief: as §4
# [9] = Selectivity index, ratio of CC50 for human Huh-7 cells to EC50 for Zika virus H/PF/2013 infected in human Huh-7 cells; type: toxicity, cell-based; details: read-out: Ratio CC50/EC50
# Huh-7 = test: as §2; type: cell-based; details: huh-7, 48 h; method in brief: as §3
# dengue virus type 2 [10] = test: Antiviral activity against dengue virus 2 EDEN 3295 infected in human Huh-7 cells assessed as reduction in virus replication at 10 uM incubated for 48 hrs by plaque reduction assay relative to control; type: functional; design: scale not given: the % may be the effect or the level left; method in brief: as §5
Compound,inhibition (dengue virus type 2 [1]),inhibition (dengue virus type 2 [2]) [%],pIC50 [3],pEC50 (dengue virus type 2 [5]),IC50 [3],pEC50 (Zika virus [8]),CC50 at 48 h [4] [µM],Activity (Zika virus [6]) [%],selectivity ratio [7],selectivity ratio [9],CC50 (Huh-7),Activity (dengue virus type 2 [10]) [%]
CC(C)C(CC(=O)O)NC(=O)c1cc(-c2ccccc2)c(=O)n2c1sc1ccc(OC3CCCCC3)cc12 (racemic),75%,92.8,4.66,5.08,–,–,100,47.4,12,–,–,–
C#C[C@@]1(O)[C@H](O)[C@@H](CO)O[C@H]1n1ccc2c(N)ncnc21,–,–,–,–,–,–,–,–,100,> 100,–,–
CC(C)(CC(=O)O)NC(=O)c1cc(-c2ccccc2)c(=O)n2c1sc1ccc(OC3CCCCC3)cc12,81.5%,95.9,4.63,5.51,–,–,100,10.6,32,–,–,–
C[C@H](CO)NC(=O)c1cc(-c2ccccc2)c(=O)n2c1sc1ccc(OC3CCCCC3)cc12,inactive,42.7,–,5.24,Not Active,5.14,17.9,–,3,2.4,–,–
O=C(NCC1(C(=O)O)CC1)c1cc(-c2ccccc2)c(=O)n2c1sc1ccc(OC3CCCCC3)cc12,68.1%,96.7,4.75,5.12,–,–,100,15.8,13.3,–,–,–
CC(CC(=O)O)NC(=O)c1cc(-c2ccccc2)c(=O)n2c1sc1ccc(OC3CCCCC3)cc12 (racemic),22.7%,69.3,–,–,Not Active,–,–,29,–,–,Not Active,68.1
O=C(O)C1CCN(C(=O)c2cc(-c3ccccc3)c(=O)n3c2sc2ccc(OC4CCCCC4)cc23)C1 (racemic),11%,64.6,–,5.19,Not Active,5.09,> 100,–,> 15.6,> 12.2,–,–
O=C(O)C1CCCN(C(=O)c2cc(-c3ccccc3)c(=O)n3c2sc2ccc(OC4CCCCC4)cc23)C1 (racemic),inactive,64.9,–,–,Not Active,–,–,26.3,–,–,Not Active,65.3

# More lines, main results first:
inhibition (dengue virus type 2 [1]),inhibition (dengue virus type 2 [2]) [%],pIC50 [3],pEC50 (dengue virus type 2 [5]),IC50 [3],pEC50 (Zika virus [8]),Compound,CC50 at 48 h [4] [µM],Activity (Zika virus [6]) [%],selectivity ratio [7],selectivity ratio [9],CC50 (Huh-7),Activity (dengue virus type 2 [10]) [%]
inactive,36.9,–,5.89,Not Active,4.95,O=C(c1cc(-c2ccccc2)c(=O)n2c1sc1ccc(OC3CCCCC3)cc12)N1CCCC(O)C1 (racemic),22.2,–,17,2,–,–
79.3%,96.2,4.98,5.92,–,5.30,O=C(O)CC(NC(=O)c1cc(-c2ccccc2)c(=O)n2c1sc1ccc(OC3CCCCC3)cc12)c1ccccc1 (racemic),100,–,83,20,–,–
inactive,42.5,–,5.96,Not Active,5.09,C[C@@H](CO)NC(=O)c1cc(-c2ccccc2)c(=O)n2c1sc1ccc(OC3CCCCC3)cc12,21.7,–,20,2.6,–,–
inactive,37.2,–,6.05,Not Active,5.14,NC(=O)CCNC(=O)c1cc(-c2ccccc2)c(=O)n2c1sc1ccc(OC3CCCCC3)cc12,52.3,–,58,7.1,–,–
